Bioassay records from PubChem.
In the library only some 6.3% were active in any assay of this set; here they are far more common.
SF-1 act: activates the human nuclear receptor SF-1. Q13285. CHO-K1 Gal4-SF-1 LBD luciferase reporter; % increase over DMSO SF-1-specific signal. activation, % at 10 µM. hit rate 1.9% among 65,000. AID 522;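 active = activation above the mean activation of all tested compounds plus 3 SD, cut at about 50% in these data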
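Test system: CHO-K1 cells co-transfected with Gal4 DBD–human SF-1 LBD, 5xGal4 luciferase reporter. Quantity: 4,000 cells per well. Compound: 10 µM only. Incubation: compound added 1 h post-seeding, 20 h exposure at 37 °C, 5% CO2. Detection: SteadyLite luciferase luminescence. Replication: one test per compound.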
RORa activator: activators of human nuclear receptor RORA | activation, % at 10 µM | CHO-K1 Gal4-RORA LBD luciferase reporter, luminescence; percent increase over mock-subtracted basal signal | hit rate 1.5% among 65,000 | P35398;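 active = activation above the mean of all tested compounds plus 3 SD, cut at about 49% in these data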
M1 agonist: activates the M1 muscarinic receptor | CHO-M1 cells, Fluo-4 calcium fluorescence, agonist mode; stronger effect = higher value | B-score at 10 µM | hit rate 3% among 64,000;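 active = fluorescence rise, raw or as B-score row- and column-corrected plate score, outside the 99.7% band of its plate's samples, either direction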
MT1-MMP txn act: MT1-MMP promoter transcription activation | HT1080 MT1-MMP promoter luciferase reporter, luminescence, overnight; stronger effect = higher value | activation factor at 10 µM | hit rate 0.16% among 86,000 | AID 750;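 active = activation factor of at least 2 for MT1-MMP transcription at 10 µM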
M1 antag: M1 muscarinic receptor (rat) antagonism | P08482 | CHO-M1 cells, Fluo-4 calcium, ACh EC80 antagonist mode; stronger effect = lower value | B-score at 10 µM | hit rate 3.4% among 64,000;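 active = calcium fluorescence response, raw or row-and-column corrected B-score, differing from the plate sample mean either way at a set confidence level, mostly lower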
Target sequence (P08482 whole entry, looked up): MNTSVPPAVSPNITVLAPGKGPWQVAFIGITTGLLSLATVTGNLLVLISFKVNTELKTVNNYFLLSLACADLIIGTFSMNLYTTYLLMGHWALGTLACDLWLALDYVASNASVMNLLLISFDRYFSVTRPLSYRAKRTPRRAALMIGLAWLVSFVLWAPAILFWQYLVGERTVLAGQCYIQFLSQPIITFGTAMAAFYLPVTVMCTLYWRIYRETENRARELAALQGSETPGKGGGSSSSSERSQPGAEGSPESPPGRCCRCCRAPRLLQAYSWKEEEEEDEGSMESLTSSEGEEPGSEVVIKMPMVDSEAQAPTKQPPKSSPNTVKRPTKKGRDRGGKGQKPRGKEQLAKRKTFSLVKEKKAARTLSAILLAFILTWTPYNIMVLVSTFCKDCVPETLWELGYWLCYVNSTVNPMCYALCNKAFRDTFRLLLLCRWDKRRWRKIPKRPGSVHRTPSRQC
M1 antag confirm: confirmation of rat M1 muscarinic receptor antagonists; shares compounds with M1 antag; CHO-M1 cells, Fluo-4 calcium, ACh EC80 antagonism; stronger effect = lower value; calcium response (max-min fluorescence) at 10 µM; hit rate 43% among 1,700;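 active = calcium response below the same-plate mean of wells given acetylcholine alone at its 80%-effect dose, minus 3 SD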
mGluR4 antag: mGluR4 (human) activity, M1 antagonist secondary assay. shares compounds with M1 antag. CHO-mGluR4 calcium flux, Fluo-4 fluorescence, glutamate EC80; stronger effect = lower value. fluorescence response (max-min) at 10 µM. hit rate 0.9% among 1,700. AID 678;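 active = fluorescence response below the plate's average for near-maximal glutamate wells, less 3 SD of those wells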;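 also: raw unnormalized fluorescence span taken in the window right after glutamate addition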
Each line names hits and unclear results; the compound was inactive in the other large screens (follow-up assays come after a bar, where shown).

COC(=O)c1ccccc1NC(=O)C12CC3CC(C1)CC(n1cnc(Cl)n1)(C3)C2	none (no result: SF-1 act, RORa activator, M1 agonist, M1 antag)
COC(=O)c1cc2c(ccn2-c2ccc(F)cc2)n1CC(=O)N1CCN(C(=O)c2ccco2)CC1	none
CCCCCCNC(=O)C(C(=O)OCC)C1CCCCC1 (configuration not stated)	none
COc1ccccc1C(c1nnnn1C1CCCC1)N1CCN2CCCC2C1 (configuration not stated)	M1 antag -3.8 | M1 antag confirm 473 | mGluR4 antag inactive
CC(=O)CC1OC(=O)C(Br)=C1NCc1ccccc1 (configuration not stated)	M1 antag -2.3 | M1 antag confirm inactive | mGluR4 antag inactive
CCCCN(CCCC)S(=O)(=O)c1ccc(NC(=O)Cc2cccs2)cc1	none (no result: SF-1 act, RORa activator, M1 agonist, M1 antag)
COc1cc(Br)cc(CN2CCN(C/C=C/c3ccccc3)CC2)c1O	M1 antag -16 | M1 antag confirm 48 | mGluR4 antag inactive
Cc1cc(S(=O)(=O)NC(C)C)ccc1OCC(=O)N1CCOCC1	none (no result: SF-1 act, RORa activator, M1 agonist, M1 antag)
O=C(Nc1cccc(Cl)c1)NC1CCCCC1	SF-1 act 59, RORa activator 54, M1 antag -2.2 | M1 antag confirm inactive | mGluR4 antag inactive
CCN(CC)CCOC(=O)c1cccc(Br)c1	M1 antag -4.4 | M1 antag confirm 472 | mGluR4 antag inactive
COc1ccc2oc(=O)c(C(=O)N3CCN(C45CC6CC(CC(C6)C4)C5)CC3)cc2c1	M1 antag -3 | M1 antag confirm inactive | mGluR4 antag inactive
CCSc1nc2c(cnn2-c2ccc(C)c(C)c2)c(=O)[nH]1	none
CCCC/C=C/C(NC(=O)Oc1cccc(C(F)(F)F)c1)c1ccccc1 (configuration not stated)	none (no result: SF-1 act, RORa activator, M1 agonist, M1 antag)
CN(C)S(=O)(=O)c1cccc(C(=O)Nc2ccc(Cl)cn2)c1	SF-1 act 65, M1 antag -3 | M1 antag confirm inactive | mGluR4 antag inactive
COCCn1c(COc2ccccc2)nnc1SCC(N)=O	none
O=C(CN1CCCCC1)N1CCCc2c1c(=O)oc1ccc(OCc3ccccc3)cc21	none (no result: SF-1 act, RORa activator, M1 agonist, M1 antag)
CN(C(=O)c1cc2sccc2n1C)C1CCCCC1	M1 antag -3.2 | M1 antag confirm inactive | mGluR4 antag inactive
CN(C)S(=O)(=O)N(Cc1ccc(Br)cc1)c1ccccc1	M1 antag -2.2 | M1 antag confirm inactive | mGluR4 antag inactive
COc1ccc(OC)c(S(=O)(=O)Nc2ccc3oc4c(c3c2)C(=O)CCC4)c1	M1 antag -1.3 | M1 antag confirm inactive | mGluR4 antag inactive
Cc1ccc(C(=O)C2CCN(CC(=O)NC3CCCCC3)CC2)cc1	M1 antag -4.6 | M1 antag confirm 545 | mGluR4 antag inactive
CCOC(=O)C1=C(C)NC(SCc2cc(=O)[nH][nH]2)=C(C#N)C1c1cccs1 (configuration not stated)	none
O=C1C(Cl)=C(N2CCCCCC2)C(=O)N1c1ccccc1	M1 antag -3.1 | M1 antag confirm 219 | mGluR4 antag inactive
O=C(OCc1nc2ccccc2s1)c1cccc(S(=O)(=O)N2CCOCC2)c1	none
COc1ccc2c(c1OC)C(=O)N1c3cccc(Cl)c3C(=O)OC21 (configuration not stated)	none
COc1ccc(Cl)cc1NC(=O)C(C)N1CCN(C/C=C/c2ccccc2)CC1 (configuration not stated)	none (no result: SF-1 act, RORa activator, M1 agonist, M1 antag)
CCOC(=O)N1CCN(C(=O)CN(c2ccccc2OC)S(=O)(=O)c2ccc(C)cc2)CC1	M1 antag -2.6 | M1 antag confirm inactive | mGluR4 antag inactive
Cc1ccc(OCC(=O)Nc2ccc(N3CCCC3)cc2)cc1C	M1 antag -3.6 | M1 antag confirm inactive | mGluR4 antag inactive
Cc1oc(-c2ccc(Cl)cc2)[n+]([O-])c1C	M1 antag -1.6 | M1 antag confirm inactive | mGluR4 antag inactive
Cc1cc(C)n(C2=NS(=O)(=O)c3ccccc32)n1	none
Cc1noc(C)c1CSc1nnc2cc(C)c3ccccc3n12	none
CC(C)COP(=O)(c1ccc(N(C)C)cc1)C(O)c1ccccn1 (configuration not stated)	none
Cc1nn(C)c(C)c1S(=O)(=O)Nc1ccc2c(c1)OCO2	M1 antag -5.9 | M1 antag confirm inactive | mGluR4 antag inactive
CCN1CCN(c2ccc(-n3c(C)nc4c(cnn4-c4ccccc4Cl)c3=O)cc2)CC1	none
Cc1ccc2c(c1)NC(=O)CC(c1ccccc1)=N2	none (no result: SF-1 act, RORa activator, M1 agonist, M1 antag)
CCN(CC)CCCN(C(=O)c1cccs1)c1nc(-c2ccc(OC)cc2)cs1	M1 antag -5.3 | M1 antag confirm 321 | mGluR4 antag inactive
Cc1cccc(NC(=O)Nc2ccc(C#N)cc2)n1	none (no result: MT1-MMP txn act)
Cc1cc2c(c(=O)n1Cc1ccccn1)C(c1ccc3c(c1)OCO3)C(C#N)=C(N)O2 (configuration not stated)	none
COc1cc(OC)cc(C(=O)Nc2cccc(NC(C)=O)c2)c1	M1 antag -3.6 | M1 antag confirm inactive | mGluR4 antag inactive
COc1ccc(OC)c(S(=O)(=O)N2CCN(C34CC5CC(CC(C5)C3)C4)CC2)c1	M1 antag -4.6 | M1 antag confirm 477 | mGluR4 antag inactive
Cc1nnc(N2C(=O)C(O)=C(C(=O)c3ccco3)C2c2ccc(C(C)(C)C)cc2)s1 (configuration not stated)	none (no result: SF-1 act, RORa activator, M1 agonist, M1 antag)
CC(=O)OCc1c(COC(C)=O)[n+](=O)c2ccccc2n1[O-]	M1 antag -2.6 | M1 antag confirm inactive | mGluR4 antag inactive
CCC(C)NC(=O)c1c(-c2cc(Cl)c(OC)c(Cl)c2)noc1C (configuration not stated)	none
COc1ccc2cc3cc(C(=O)NCCCN4CCOCC4)oc3nc2c1	none
CC(C)c1nc2oc3c(N4CCNCC4)ncnc3c2c2c1CCC2	M1 antag -2.9 | M1 antag confirm 292 | mGluR4 antag inactive
OCC1CCCN(Cc2ccc(-c3ccccc3)cc2)C1 (configuration not stated)	M1 antag -2.9 | M1 antag confirm 392 | mGluR4 antag inactive
Cc1sc2nc3n(c(=O)c2c1C)NC(=O)CC3	none
CCC(Sc1ncnc2c1nnn2-c1ccc(F)cc1)C(=O)OC (configuration not stated)	M1 antag -2.8 | M1 antag confirm inactive | mGluR4 antag inactive
COc1cccc(OCCCN2CCCCC2)c1	none
CCOC(=O)c1csc(NC(=O)c2ccc(S(=O)(=O)N(C)C)cc2)n1	none
CCCc1cc(=O)[nH]c(SCC(=O)c2cc(C)n(CCOC)c2C)n1	M1 antag -3.6 | M1 antag confirm inactive | mGluR4 antag inactive
O=C(CC(c1ccccc1O)N1CCCCC1)N1CCCCC1 (configuration not stated)	M1 antag -17 (no result: SF-1 act, RORa activator, MT1-MMP txn act) | M1 antag confirm 84 | mGluR4 antag inactive
COC(=O)c1cccc(S(=O)(=O)N2CCC(C)CC2)c1	none
Cn1c(C(=O)NC2CCCCC2)cc2sccc21	none
N#Cc1c(-n2cccc2/C=N/O)sc2c1CCCC2	M1 antag -7 | M1 antag confirm 248 | mGluR4 antag inactive
CC1(C)CC(=O)C(C=Nc2ccccc2C(=O)O)=C(O)C1	none
